Where a SMILES comes first, the peptide text is derived from it. The star is where a group is joined. X1 = COc1cccc2c1C(=O)c1c(O)c3c(c(O)c1C2=O)C[C@@](O)(/C(C)=N/OCC(=O)*)C[C@@H]3O[C@H]1C[C@H](N)[C@H](O)[C@H](C)O1
Columns and labels:
[1] = Potency index, ratio of compound IC50 to Daunomycin IC50 for human M24 cells preincubated for 24 hrs under serum free condition followed by compound washout and further incubation for 48 hrs in presence of serum by MTT assay; assay type: functional
CT26.WT = assay: Cytostatic activity against mouse CT26.WT cells preincubated for 24 hrs under serum free condition followed by compound washout and further incubation for 48 hrs in presence of serum by MTT assay; assay type: functional, cell-based
Outline: (§1)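 Cells were grown at 37 °C in 5% CO2 in medium with 10% heat-inactivated FBS (20% for OVCAR-3) plus penicillin/streptomycin. The medium was RPMI-1640 for most lines, DMEM for U-87 MG and MRC-5, and IMDM for PE/CA-PJ lines. Seeding was 3×10^3–10×10^3 cells per well. Cells had 24 h compound exposure, a wash, and 48 h further culture. Read-out was MTT, normalized to untreated cells and fitted by nonlinear regression for IC50.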

MDA-MB-231 = assay: Cytostatic activity against human MDA-MB-231 cells preincubated for 24 hrs under serum free condition followed by compound washout and further incubation for 48 hrs in presence of serum by MTT assay; assay type: functional, cell-based; outline: as §1
[2] = Drug metabolism in rat liver lysosomes homogenate assessed as Dau-containing metabolite formation at 0.05 ug/ul after 24 hrs by LC-MS analysis; assay type: ADME, subcellular, Lysosome; settings: tissue homogenate
Outline: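 Conjugates and rat liver lysosomal homogenate were each used at 0.05 µg/µL. Samples were taken at 0, 1, 3, 6 and 24 h. Metabolites were identified by LC-MS on a C18 column with a formic acid/acetonitrile gradient.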

DU-145 [3] = assay: Cytostatic activity against human DU145 cells preincubated for 24 hrs under serum free condition followed by compound washout and further incubation for 48 hrs in presence of serum by MTT assay; assay type: functional, cell-based; outline: as §1
[4] = Cytostatic activity against human PE/CA-PJ15 cells preincubated for 24 hrs under serum free condition followed by compound washout and further incubation for 48 hrs in presence of serum by MTT assay; assay type: functional, cell-based; outline: as §1
[5] = Cytostatic activity against human M24 cells preincubated for 24 hrs under serum free condition followed by compound washout and further incubation for 48 hrs in presence of serum by MTT assay; assay type: functional, cell-based; outline: as §1
MRC5 = assay: Cytostatic activity against human MRC5 cells preincubated for 24 hrs under serum free condition followed by compound washout and further incubation for 48 hrs in presence of serum by MTT assay; assay type: ADME, cell-based; outline: as §1
A549 [6] = assay: Potency index, ratio of compound IC50 to Daunomycin IC50 for human A549 cells preincubated for 24 hrs under serum free condition followed by compound washout and further incubation for 48 hrs in presence of serum by MTT assay; assay type: functional
WiDr = assay: Potency index, ratio of compound IC50 to Daunomycin IC50 for human WiDr cells preincubated for 24 hrs under serum free condition followed by compound washout and further incubation for 48 hrs in presence of serum by MTT assay; assay type: functional
HT-29 [7] = assay: Cytostatic activity against human HT-29 cells preincubated for 24 hrs under serum free condition followed by compound washout and further incubation for 48 hrs in presence of serum by MTT assay; assay type: functional, cell-based
Outline: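 HT-29 cells were exposed to the compound for 24 h, washed, and kept a further 48 h. Viability was read by MTT. Absorbances were normalized to untreated controls and fitted by nonlinear regression to dose-response curves to give IC50.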

HT-29 [8] = assay: Antitumor activity against human HT-29 cells xenografted in SCID mouse assessed as tumor growth inhibition by measuring decrease in tumor weight at 38.3 mg/kg, ip administered thrice in first week and twice in second week (on days 13, 16, 20, 23 and 27) starting from 13 days post inoculation measured at day 30 post inoculation relative to control; assay type: functional; settings: HT-29, ip
Outline: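 Orthotopic HT-29 tumours in female SCID mice aged 6–8 weeks (22–27 g), 8 per group. Conjugates were given i.p. in water for injection at 10 mg/kg Dau content on days 13, 16, 20, 23 and 27. The study ended on day 30. Tumours were weighed against solvent controls, and livers were weighed as a toxicity read-out.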

[9] = Cytostatic activity against human WM983B cells preincubated for 24 hrs under serum free condition followed by compound washout and further incubation for 48 hrs in presence of serum by MTT assay; assay type: functional, cell-based; outline: as §1
[10] = Potency index, ratio of compound IC50 to Daunomycin IC50 for human PE/CA-PJ15 cells preincubated for 24 hrs under serum free condition followed by compound washout and further incubation for 48 hrs in presence of serum by MTT assay; assay type: functional
A549 [11] = assay: Cytostatic activity against human A549 cells preincubated for 24 hrs under serum free condition followed by compound washout and further incubation for 48 hrs in presence of serum by MTT assay; assay type: functional, cell-based; outline: as §1
[12] = Drug uptake in mitochondria of human HT-29 cells assessed as increase in fluorescence at 50 uM after 30 mins by MitoTracker deep red staining based confocal microscopic analysis; assay type: ADME; settings: ht-29, 0.5 h
Outline: (§2)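 HT-29 cells were exposed to 50 µM conjugate for 30 min before imaging. Lysosomes were stained with LysoTracker Deep Red and mitochondria with MitoTracker Deep Red. Confocal imaging detected Dau at 550–600 nm.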

U-87 MG = assay: Cytostatic activity against human U87 cells preincubated for 24 hrs under serum free condition followed by compound washout and further incubation for 48 hrs in presence of serum by MTT assay; assay type: functional, cell-based, U-87MG ATCC; outline: as §1
HepG2 = assay: Potency index, ratio of compound IC50 to Daunomycin IC50 for human HepG2 cells preincubated for 24 hrs under serum free condition followed by compound washout and further incubation for 48 hrs in presence of serum by MTT assay; assay type: functional
[13] = Drug uptake in human HT-29 cells incubated for 3 hrs by flow cytometry; assay type: ADME, cell-based; settings: ht-29, 3 h
Outline: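 HT-29 cells were exposed to 100 µM conjugate for 3 h. Flow cytometry recorded the percentage of Dau-positive cells and the mean fluorescence intensity, in duplicate.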

[14] = Drug uptake in lysosome of human HT-29 cells assessed as increase in fluorescence at 50 uM after 30 mins by LysoTracker deep red staining based confocal microscopic analysis; assay type: ADME, subcellular; settings: ht-29, 0.5 h; outline: as §2
[15] = Stability in 2.5% fetal bovine serum containing medium at 30 uM measured after 24 hrs by LC/MS analysis; assay type: ADME, cell-free, Bos taurus; settings: cattle
Outline: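 Conjugates (30 μM) were incubated at 37 °C in medium containing 2.5% FBS. Samples were taken at 0, 3, 6 and 24 h, quenched with acetic acid, lyophilised, desalted on C18 spin columns and analysed by LC-MS. Cleavage products were identified by mass.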

DU-145 [16] = assay: Potency index, ratio of compound IC50 to Daunomycin IC50 for human DU145 cells preincubated for 24 hrs under serum free condition followed by compound washout and further incubation for 48 hrs in presence of serum by MTT assay; assay type: functional
4T1 = assay: Potency index, ratio of compound IC50 to Daunomycin IC50 for mouse 4T1 cells preincubated for 24 hrs under serum free condition followed by compound washout and further incubation for 48 hrs in presence of serum by MTT assay; assay type: functional
[17] = Toxicity in SCID mouse xenografted with human HT-29 cells assessed as animal death at 38.3 mg/kg, ip administered thrice in first week and twice in second week (on days 13, 16, 20, 23 and 27) starting from 13 days post inoculation measured upto 30 days post inoculation; assay type: organism-based; settings: in vivo
Outline: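 Female SCID mice (6–8 weeks, 22–27 g) with orthotopic HT-29 colon tumours. Conjugates given i.p. in distilled water for injection at 10 mg/kg Dau content (36.6 or 38.3 mg/kg conjugate) on days 13, 16, 20, 23 and 27, 8 mice/group. Study ended day 30; deaths and body weight recorded against a solvent-treated control group.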

With `COc1cccc2c1C(=O)c1c(O)c3c(c(O)c1C2=O)C[C@@](O)(/C(C)=N/OCC(=O)N[C@@H](CC(C)C)C(=O)N[C@@H](CCCNC(=N)N)C(=O)N[C@@H](CCCNC(=N)N)C(=O)N[C@@H](Cc1ccc(O)cc1)C(=O)N[C@H](C(=O)N[C@@H](Cc1cnc[nH]1)C(=O)N[C@@H](CC(C)C)C(=O)N[C@@H](Cc1ccccc1)C(=O)N[C@@H](Cc1ccc(O)cc1)C(=O)N[C@@H](C)C(=O)N[C@H](C(N)=O)[C@@H](C)O)C(C)C)C[C@@H]3O[C@H]1C[C@H](N)[C@H](O)[C@H](C)O1` (X1-LRRYVHLFYAT-NH2) the “Ratio IC50” value [1] was 61.7, the IC50 (CT26.WT) was 8.3 µM and the IC50 (MDA-MB-231) was 4.6 µM. The Drug metabolism [2] was “Metabolite_Detected”, the IC50 (DU-145 [3]) was 3.5 µM and the IC50 [4] was 7.4 µM. For the same compound, the IC50 [5] was 5.8 µM, the IC50 (MRC5) was 52.1 µM and the “Ratio IC50” value (A549 [6]) was 86.1. For the same compound, the “Ratio IC50” value (WiDr) was 62.8, the IC50 (HT-29 [7]) was 6.5 to 11.6 µM and the inhibition in vivo at 38.3 mg/kg (HT-29 [8]) was 89%. For the same compound, the IC50 [9] was 5.1 µM, the “Ratio IC50” value [10] was 277.3 and the IC50 (A549 [11]) was 5.9 µM. For the same compound, the Drug uptake [12] was “Not Active”, the IC50 (U-87 MG) was 6.6 µM and the “Ratio IC50” value (HepG2) was 220.2. The Drug uptake [13] was “Dose-dependent effect”, the Drug uptake [14] was “Active” and the Stability [15] was “Stable”. The “Ratio IC50” value (DU-145 [16]) was 142.3, the “Ratio IC50” value (4T1) was 284.6 and the Activity [17] was “Non-Toxic”.
